Legend:
Type in all cases: ADME, organism-based
Conditions in all cases: in vivo, 0.5 h; call rule not given here
Plasma [1] = test: Drug level in mouse plasma assessed as radioactivity of [11C]-ibuprofen at 70 to 125 MBq, iv after 30 mins by HPLC analysis
How it was run: (§1)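 Normal mice, 20–25 g, n = 3 per isomer; iv dose <0.43 nmol. Decapitated at 30 min. Heparinized blood centrifuged to plasma; plasma radioactivity counted in a dose calibrator as % dose/mL. Plasma deproteinized with 2 volumes of ethanol and filtered, then run on chiral reversed-phase OJ-RH HPLC with radiodetection. Peaks identified by co-injected unlabeled ibuprofen; fractions decay- and baseline-corrected; mean ± SD.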

Liver = test: Biodistribution in mouse liver at 9 to 12 MBq, iv after 30 mins by PET analysis
How it was run: (§2)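 Normal male BALB/c mice, 6–7 wk, under isoflurane with a heating pad. Each enantiomer given as a 0.2 mL iv bolus (<0.18 nmol) diluted in saline. PET acquired for 30 min in 13 frames and reconstructed by FBP without attenuation correction. Regional radioactivity taken from VOI analysis of time-activity curves.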

Plasma [2] = test: Drug level in mouse plasma assessed as (S)-[11C]-ibuprofen level at 70 to 125 MBq, iv after 30 mins by HPLC analysis; how it was run: as §1
Mus musculus [3] = test: Biodistribution in mouse cerebrum at 9 to 12 MBq, iv after 30 mins by PET analysis; how it was run: as §2
Plasma [4] = test: Drug level in mouse plasma at 70 to 125 MBq, iv after 30 mins by HPLC analysis; how it was run: as §1
Urinary bladder = test: Biodistribution in mouse bladder at 9 to 12 MBq, iv after 30 mins by PET analysis; how it was run: as §2
Plasma [5] = test: Drug level in mouse plasma assessed as (R)-[11C]-ibuprofen level at 70 to 125 MBq, iv after 30 mins by HPLC analysis; how it was run: as §1
Plasma [6] = test: Drug level in mouse plasma assessed as [11C]-ibuprofen level at 70 to 125 MBq, iv after 30 mins by HPLC analysis; how it was run: as §1
Kidney = test: Biodistribution in mouse kidney at 9 to 12 MBq, iv after 30 mins by PET analysis; how it was run: as §2
Heart = test: Biodistribution in LPS treated BALB/c mouse anti-collagen antibody-induced arthritis model heart at 9 to 12 MBq, iv after 30 mins by PET analysis
How it was run: (§3)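 Male BALB/c mice, 6–7 wk. Arthritis induced with an iv anti-type II collagen mAb cocktail (1.5 mg), then ip LPS (30 μg) on day 3; mice used 4 days after LPS with a score of 3 in each limb. Enantiomer given as an iv bolus (<0.18 nmol, in saline). Dynamic PET for 30 min under isoflurane. VOIs drawn on ankles and heart; SUV time-activity curves. Each mouse received both isomers 5 h apart.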

Mus musculus [7] = test: Biodistribution in LPS treated BALB/c mouse anti-collagen antibody-induced arthritis model ankle of hindlimb at 9 to 12 MBq, iv after 30 mins by PET analysis relative to normal mouse; how it was run: as §3
Mus musculus [8] = test: Biodistribution in LPS treated BALB/c mouse anti-collagen antibody-induced arthritis model arthritic joints at 9 to 12 MBq, iv after 30 mins by PET analysis; how it was run: as §3
Plasma [9] = test: Drug level in mouse plasma assessed as fraction of metabolites level at 70 to 125 MBq, iv after 30 mins by HPLC analysis; how it was run: as §1

Row | Structure (SMILES) | Drug uptake (Plasma [1]) | Drug uptake (Liver) | Drug uptake (Plasma [2]) | Drug uptake (Mus musculus [3]) | Drug uptake (Plasma [4]) | Drug uptake (Urinary bladder) | Drug uptake (Plasma [5]) | Drug uptake (Plasma [6]) | Drug uptake (Kidney) | Drug uptake (Heart) | fold change (FC) (Mus musculus [7]) | Drug uptake (Mus musculus [8]) | Drug uptake (Plasma [9])
1 | CC(C)Cc1ccc([C@@H]([11CH3])C(=O)O)cc1 | 5.9 %ID/ml | Active | 52% | Active | 8.3 %ID/ml | Active | 23% | 75% | Active | Not Active | > 2 | Active | 25%
2 | CC(C)Cc1ccc([C@H]([11CH3])C(=O)O)cc1 | 6.2 %ID/ml | Active | 65% | Active | 8.9 %ID/ml | Active | 0.78% | 66% | Active | Not Active | > 2 | Active | 34%
